By IC50 is commonly meant the concentration needed to halve the response being measured.

From ChEMBL document CHEMBL1124298, “Synthesis and antineoplastic activity of 5-aryl-2,3-dihydropyrrolo[2,1-b]thiazole-6,7-dimethanol 6,7-bis(isopropylcarbamates)” (J Med Chem, 1988) come the findings set out here.

Test [1] deals with HL-60. Put plainly: Growth inhibitory activity against HL-60 human promyelocytic leukemia cell line relative to NSC-278214. The format is functional.
Test [2] has as its system HL-60. Nature of the test: Concentration required to reduce cell number (HL-60 human promyelocytic leukemia cell line) on day 7 by 50%. Type of test: functional, cell-based. The conditions noted are these: HL-60, 168 h. In short, it runs like this: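 HL-60 cells were grown in RPMI 1640 with 10% heat-inactivated FBS at 37 °C in humidified 10% CO2, resuspended at 10⁵/mL, and given drug. Drug was dissolved in DMSO, with at most 0.2% DMSO in the culture. Cells were counted by Coulter counter on day 7. IC50 is the concentration that reduced cell number by 50%. Values are from three experiments.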

For `CC(C)NC(=O)OCc1c(COC(=O)NC(C)C)c(-c2ccc(Cl)c(Cl)c2)n2c1CCC2`, the Potency in the test on HL-60 [1] was 1. The compound also showed an IC50 in the test on HL-60 [2] of 1500 nM.

Regarding `CC(C)NC(=O)OCc1ccccc1COC(=O)NC(C)C`, in the test on HL-60 [1], the Potency is less than 0.005. For the same compound, the 50% inhibitory concentration (IC50) with HL-60 [2] was greater than 300000 nM.

`CC(C)NC(=O)OCc1c(COC(=O)NC(C)C)c(-c2ccc(F)cc2)n2c1SCC2` had a Potency in the test with HL-60 [1] of 0.94. In the test with HL-60 [2], this compound displayed an IC50 of 1600 nM.

In the test on HL-60 [1], `CC(C)NC(=O)OCc1c(COC(=O)NC(C)C)c(-c2ccc(Cl)c(Cl)c2)n2c1SCC2` gave a Potency of 0.79. The compound further yielded a 50% inhibitory concentration (IC50) in the test on HL-60 [2] of 1900 nM.

`CC(C)NC(=O)OCc1c(COC(=O)NC(C)C)c(-c2ccc(Cl)cc2)n2c1SCC2` came in with a Potency in the test with HL-60 [1] of 1.76. Half-maximal inhibition with HL-60 [2] (IC50) required 850 nM.

For `CC(C)NC(=O)OCc1c(COC(=O)NC(C)C)c(-c2ccccc2)n2c1SCC2`, the Potency with HL-60 [1] was determined as 1. This compound showed an IC50 with HL-60 [2] of 1500 nM.
